Assay results as given in ChEMBL document CHEMBL2163281, “p-(4-Azipentyl)propofol: a potent photoreactive general anesthetic derivative of propofol” (J Med Chem, 2011).
pEC50, pIC50: −log10 of the molar value. Converted amounts (≈) assume the structure as drawn. The source made the active and inactive calls. No cut-off for these calls is given here.

Legend:
[1] = target: T1, GABA-A receptor; agonist GABA site (Homo sapiens) (UniProt P14867+P47870+P28472+P48169+P34903+P18505+P47869+P31644+Q16445); experiment: Agonist activity at human alpha1beta2gamma2L GABAA receptor expressed in Xenopus oocytes assessed as potentiation of channel current response by two-electrode voltage clamp electrophysiology assay relative to control; type: functional, cell-based; conditions: Oocyte
[2] = target: GABA-A receptor; agonist GABA site; experiment: Agonist activity at human alpha1beta2gamma2L GABAA receptor expressed in Xenopus oocytes assessed as potentiation of GABA-induced current response by two-electrode voltage clamp electrophysiology assay; type: functional, cell-based; conditions: oocyte
[3] = Binding affinity to VDAC assessed as photoincorporation at 1.7 uM by SDS-PAGE followed by fluorography analysis; conditions: tested as the 3H-labelled form
In short: (§1)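 Torpedo californica electric-organ nACh receptor-rich membranes at 2 mg/mL in Torpedo saline pH 7.0 with 1 mM oxidized glutathione. Membranes were equilibrated 30 min with 1.7 μM [3H]ligand alone or with 100 μM tetracaine, 100 μM phencyclidine, 300 μM propofol and/or 1 mM carbamylcholine. Samples were UV-irradiated at 365 nm on ice for 30 min. Read-out: 8% SDS-PAGE, fluorography (2 weeks) and scintillation counting of gel bands.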

[4] = tested on: Tetronarce californica; experiment: Binding affinity to Torpedo californica nACh-beta receptor assessed as photoincorporation at 1.7 uM by SDS-PAGE followed by fluorography analysis in presence of tetracaine; conditions: tested as the 3H-labelled form; in short: as §1
[5] = tested on: Tetronarce californica; experiment: Binding affinity to Torpedo californica nACh-gamma receptor assessed as photoincorporation at 1.7 uM by SDS-PAGE followed by fluorography analysis in presence of phencyclidine; conditions: tested as the 3H-labelled form; in short: as §1
[6] = tested on: Tetronarce californica; experiment: Binding affinity to Torpedo californica nACh-beta receptor assessed as photoincorporation at 1.7 uM by SDS-PAGE followed by fluorography analysis in presence of propofol; conditions: tested as the 3H-labelled form; in short: as §1
[7] = target: T2, GABA-A receptor; alpha-1/beta-3/gamma-2 (Homo sapiens) (UniProt P14867+P18507+P28472); experiment: Increase of [3H]-flunitrazepam binding to alpha1beta3gamma2 GABAA receptor expressed in HEK293S-TetR cells up to 400 uM after 1 hr by liquid scintillation counting; type: cell-based
In short: (§2)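 Membranes from HEK293S-TetR cells expressing α1β3γ2 GABAA receptors (200 μg protein) in 10 mM phosphate pH 7.4, 200 mM KCl, 1 mM EDTA. Incubated with 3 nM [3H]muscimol or 1.5 nM [3H]flunitrazepam plus drug for 1 h at 4°C. Nonspecific binding was set with 1 mM GABA or 1 mM flurazepam. Filtered onto PEI-treated filters, then scintillation-counted; triplicates.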

[8] = tested on: Tetronarce californica; experiment: Binding affinity to Torpedo californica nACh-delta receptor assessed as photoincorporation at 1.7 uM by SDS-PAGE followed by fluorography analysis in presence of carbamylcholine; conditions: tested as the 3H-labelled form; in short: as §1
[9] = tested on: Tetronarce californica; experiment: Binding affinity to Torpedo californica nACh-alpha receptor assessed as photoincorporation at 1.7 uM by SDS-PAGE followed by fluorography analysis in presence of carbamylcholine; conditions: tested as the 3H-labelled form; in short: as §1
[10] = tested on: Tetronarce californica; experiment: Binding affinity to Torpedo californica nACh-delta receptor assessed as photoincorporation at 1.7 uM by SDS-PAGE followed by fluorography analysis; conditions: tested as the 3H-labelled form; in short: as §1
[11] = target: T2, GABA-A receptor; alpha-1/beta-3/gamma-2 (Homo sapiens); experiment: Increase of [3H]-flunitrazepam binding to alpha1beta3gamma2 GABAA receptor expressed in HEK293S-TetR cells at >30 uM after 1 hr by liquid scintillation counting; type: cell-based; in short: as §2
[12] = target: T3, 43 kDa receptor-associated protein of the synapse (Homo sapiens) (UniProt Q13702); experiment: Binding affinity to RAPsyn assessed as photoincorporation at 1.7 uM by SDS-PAGE followed by fluorography analysis; conditions: tested as the 3H-labelled form; in short: as §1
T3 sequence (whole entry): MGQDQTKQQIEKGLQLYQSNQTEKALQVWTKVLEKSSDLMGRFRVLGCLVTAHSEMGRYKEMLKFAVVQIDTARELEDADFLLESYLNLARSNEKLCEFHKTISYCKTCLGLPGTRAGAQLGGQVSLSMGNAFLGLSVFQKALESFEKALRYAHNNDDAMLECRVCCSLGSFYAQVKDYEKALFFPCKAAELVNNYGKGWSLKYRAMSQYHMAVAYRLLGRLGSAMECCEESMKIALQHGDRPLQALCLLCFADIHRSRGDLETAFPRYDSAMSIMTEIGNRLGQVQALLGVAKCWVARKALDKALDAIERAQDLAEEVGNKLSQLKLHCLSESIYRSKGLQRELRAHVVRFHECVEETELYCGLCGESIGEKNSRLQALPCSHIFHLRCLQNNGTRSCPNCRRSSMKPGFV

[13] = tested on: Tetronarce californica; experiment: Binding affinity to Torpedo californica nACh-delta receptor assessed as photoincorporation at 1.7 uM by SDS-PAGE followed by fluorography analysis in presence of propofol; conditions: tested as the 3H-labelled form; in short: as §1
[14] = target: T2, GABA-A receptor; alpha-1/beta-3/gamma-2 (Homo sapiens); experiment: Increase of [3H]-flunitrazepam binding to alpha1beta3gamma2 GABAA receptor expressed in HEK293S-TetR cells at 0.1 to 40 uM after 1 hr by liquid scintillation counting relative to control; type: cell-based; in short: as §2
[15] = Binding affinity to Na+/K+ ATPase alpha assessed as photoincorporation at 1.7 uM by SDS-PAGE followed by fluorography analysis; conditions: tested as the 3H-labelled form; in short: as §1
[16] = tested on: Tetronarce californica; experiment: Binding affinity to Torpedo californica nACh-delta receptor assessed as photoincorporation at 1.7 uM by SDS-PAGE followed by fluorography analysis in presence of phencyclidine; conditions: tested as the 3H-labelled form; in short: as §1
[17] = target: GABA-A receptor; agonist GABA site; experiment: Agonist activity at human alpha1beta2gamma2L GABAA receptor expressed in Xenopus oocytes assessed as potentiation of channel current response by two-electrode voltage clamp electrophysiology assay; type: functional, cell-based; conditions: oocyte
[18] = tested on: Tetronarce californica; experiment: Binding affinity to Torpedo californica nACh-beta receptor assessed as photoincorporation at 1.7 uM by SDS-PAGE followed by fluorography analysis in presence of phencyclidine; conditions: tested as the 3H-labelled form; in short: as §1
[19] = Antagonist activity at Torpedo californica nACh receptor expressed in Xenopus oocytes assessed as inhibition of acetylcholine-induced current response; type: functional, cell-based; conditions: Tetronarce californica, Oocyte
In short: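 Torpedo nACh receptor cRNA (2α:1β:1γ:1δ, ~25 ng) injected into Xenopus oocytes. Two-electrode clamp at −50 mV in ND96. Currents were evoked by 10 μM ACh (~EC20), then by ACh plus 1–100 μM drug for 15–20 s with ~3 min washes. Currents were normalized to the ACh response and fit to a logistic inhibition equation; 3 oocytes.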

[20] = target: T1, GABA-A receptor; agonist GABA site (Homo sapiens); experiment: Agonist activity at human alpha1beta2gamma2L GABAA receptor expressed in Xenopus oocytes assessed as potentiation of GABA-induced current response at 6 uM by two-electrode voltage clamp electrophysiology assay relative to control; type: functional, cell-based; conditions: Oocyte
[21] = tested on: Tetronarce californica; experiment: Binding affinity to Torpedo californica nACh-beta receptor assessed as photoincorporation at 1.7 uM by SDS-PAGE followed by fluorography analysis; conditions: tested as the 3H-labelled form; in short: as §1
[22] = tested on: Tetronarce californica; experiment: Binding affinity to Torpedo californica nACh-alpha receptor assessed as increase photoincorporation at 1.7 uM by SDS-PAGE followed by fluorography analysis in presence of carbamylcholine and propofol; conditions: tested as the 3H-labelled form; in short: as §1
[23] = Chemical stability of the compound in 0.01 M Tris-HCl buffer at pH 7.4 at 4 degC after 2.5 days; type: physicochemical; conditions: pH 7.4, 60 h
In short: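 Held near saturation in buffer at 4°C for at least 2.5 days, then analysed by reverse-phase HPLC.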

[24] = tested on: Tetronarce californica; experiment: Binding affinity to Torpedo californica nACh-gamma receptor assessed as photoincorporation at 1.7 uM by SDS-PAGE followed by fluorography analysis; conditions: tested as the 3H-labelled form; in short: as §1
[25] = tested on: Tetronarce californica; experiment: Binding affinity to Torpedo californica nACh-gamma receptor assessed as photoincorporation at 1.7 uM by SDS-PAGE followed by fluorography analysis in presence of propofol; conditions: tested as the 3H-labelled form; in short: as §1
[26] = tested on: Tetronarce californica; experiment: Binding affinity to Torpedo californica nACh-beta receptor assessed as photoincorporation at 1.7 uM by SDS-PAGE followed by fluorography analysis in presence of carbamylcholine; conditions: tested as the 3H-labelled form; in short: as §1
[27] = tested on: Xenopus laevis; experiment: Anesthetic activity in Xenopus laevis tadpoles assessed as loss of righting reflexes; type: functional, organism-based; conditions: Tadpole
In short: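 Xenopus tadpoles in groups of 5 were held in 2.5 mM Tris HCl pH 7.4 under low light at seven concentrations from 1.0 to 20 μM, with ethanol ≤5 mM. Each animal was flipped every 10 min until a stable response, usually at 40 min. LoRR meant failure to right within 5 s. Only animals that recovered overnight were analysed. Quantal scores were fit to a logistic equation.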

[28] = tested on: Tetronarce californica; experiment: Binding affinity to Torpedo californica nACh-alpha receptor assessed as decrease photoincorporation at 1.7 uM by SDS-PAGE followed by fluorography analysis in presence of carbamylcholine and phencyclidine; set-up: scale not given: the % may be the effect or the level left; conditions: tested as the 3H-labelled form; in short: as §1
[29] = target: T2, GABA-A receptor; alpha-1/beta-3/gamma-2 (Homo sapiens); experiment: Increase of [3H]muscimol binding to alpha1beta3gamma2 GABAA receptor expressed in HEK293S-TetR cells after 1 hr by liquid scintillation counting relative to control; type: cell-based; in short: as §2
[30] = Aqueous solubility of the compound in 0.01 M Tris-HCl buffer at pH 7.4; type: physicochemical
[31] = tested on: Tetronarce californica; experiment: Binding affinity to Torpedo californica nACh-gamma receptor assessed as photoincorporation at 1.7 uM by SDS-PAGE followed by fluorography analysis in presence of tetracaine; conditions: tested as the 3H-labelled form; in short: as §1
[32] = target: T1, GABA-A receptor; agonist GABA site (Homo sapiens); experiment: Agonist activity at human alpha1beta2gamma2L GABAA receptor expressed in Xenopus oocytes assessed as potentiation of GABA-induced current response at 100 uM by two-electrode voltage clamp electrophysiology assay relative to control; type: functional, cell-based; conditions: Oocyte
[33] = tested on: Tetronarce californica; experiment: Binding affinity to Torpedo californica nACh-gamma receptor assessed as photoincorporation at 1.7 uM by SDS-PAGE followed by fluorography analysis in presence of carbamylcholine; conditions: tested as the 3H-labelled form; in short: as §1
[34] = tested on: Tetronarce californica; experiment: Binding affinity to Torpedo californica nACh-delta receptor assessed as photoincorporation at 1.7 uM by SDS-PAGE followed by fluorography analysis in presence of tetracaine; conditions: tested as the 3H-labelled form; in short: as §1
[35] = Aqueous solubility of the compound in water

With `CC(C)c1cc(CCCC2(C)N=N2)cc(C(C)C)c1O` the Activity [1] was 10%, the pEC50 [2] was 5.35 and the Activity [3] was “Active”. For the same compound, the Activity [4] was < 20%, the Activity [5] was < 20% and the Activity [6] was < 20%. The Activity [7] was “inactive”, the Activity [8] was < 20% and the Activity [9] was 100%. For the same compound, the Activity [10] was “Active”, the Activity [11] was “Active” and the Activity [12] was “Active”. The Activity [13] was < 20%, the fold change (FC) [14] was 1.6 and the Activity [15] was “Active”. For the same compound, the Activity [16] was < 20%, the pEC50 [17] was 4.82 and the Activity [18] was < 20%. For the same compound, the pIC50 [19] was 5.40, the fold change (FC) [20] was 9 and the Activity [21] was “Active”. The Activity [22] was 20%, the Stability [23] was “Stable” and the Activity [24] was “Active”. For the same compound, the Activity [25] was < 20%, the Activity [26] was < 20% and the pEC50 [27] was 5.49. It also gave an Activity [28] of 20%, a fold change (FC) [29] of 1.6 and a solubility [30] of 73 µM (≈ 20 µg/mL). The Activity [31] was < 20%, the fold change (FC) [32] was 20 and the Activity [33] was < 20%. For the same compound, the Activity [34] was < 20%.
For `CC(C)c1cccc(C(C)C)c1O` [PROPOFOL], the Activity [1] was 45%, the pEC50 [2] was 5.28 and the Activity [7] was “inactive”. For the same compound, the Activity [11] was “inactive”, the fold change (FC) [14] was 2 and the pEC50 [17] was 4.30. The solubility [35] was 1000 µM (≈ 178 µg/mL), the pIC50 [19] was 5.14 and the pEC50 [27] was 5.66. The fold change (FC) [29] was 2.4.
